In ChEMBL document CHEMBL4325852, “Design, synthesis, and discovery of ocotillol-type amide derivatives as orally available modulators of P-glycoprotein-mediated multidrug resistance” (Eur J Med Chem, 2019):
Calls of active or inactive are those of the source. The rule behind the calls is not given here.

Experiments:
[1] = Cell cycle arrest in human KBV cells assessed as accumulation at sub-G1 phase at 10 uM after 24 hrs by propidium iodide staining based flow cytometry (reference value: 2.21 +/- 1.02%); type: ADME
How it was run: (§1)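 KBV cells (grown in DMEM with 10% fetal calf serum and penicillin/streptomycin, with 10 nM paclitaxel added to maintain resistance) seeded at 3×10^5 per well and cultured 24 h. Test compound added, with or without paclitaxel 0.1 μM, for 24 h. Cells fixed in 70% ethanol overnight at –20 °C, stained 30 min with PI plus RNase A, and analysed by flow cytometry; mean ± SD, n = 3.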

[2] = Cell cycle arrest in human KBV cells assessed as accumulation at S phase at 10 uM after 24 hrs by propidium iodide staining based flow cytometry (reference value: 10.03 +/- 0.75%); type: ADME; how it was run: as §1
[3] = target: T1, ATP-dependent translocase ABCB1 (Homo sapiens, UniProt P08183); assay: Reversal of P-gp-mediated multidrug resistance in human KBV cells assessed as potentiation of paclitaxel-induced cytotoxicity by measuring cell survival at 10 uM after 72 hrs by MTT assay (reference value: 104 +/- 8%); type: cell-based
[4] = Cell cycle arrest in human KBV cells assessed as accumulation at G0/G1 phase at 10 uM after 24 hrs by propidium iodide staining based flow cytometry (reference value: 70.35 +/- 0.79%); type: ADME; how it was run: as §1
[5] = Cell cycle arrest in human KBV cells assessed as accumulation at G2/M phase at 10 uM after 24 hrs by propidium iodide staining based flow cytometry (reference value: 19.62 +/- 1.54%); type: ADME; how it was run: as §1
[6] = target: P-gp (ABCB1) ATPase (Homo sapiens, UniProt P08183); assay: Stimulation of P-gp ATPase activity (unknown origin) at 0.5 mM preincubated for 5 mins followed by Mg-ATP addition measured after 40 mins by ATP-Glo luminescence assay relative to control; conditions: read-out: FC
[7] = species: Homo sapiens; assay: Downregulation of P-gp protein expression in human KBV cells by western blot analysis; type: functional, cell-based
[8] = Cytotoxicity against human KBV cells assessed as cell survival at 10 uM after 72 hrs by MTT assay relative to control; type: cell-based; conditions: read-out: Survival
How it was run: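 KBV (Pgp-overexpressing MDR line) grown in DMEM/10% FCS, kept in 10 nM paclitaxel; seeded, compound (DMSO stock) added next day, 72 h; MTT 2 h, formazan in DMSO, A570 gives survival vs DMSO solvent control; n = 1-3 independent experiments, mean ± SD.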

[9] = target: T1, ATP-dependent translocase ABCB1; assay: Reversal of P-gp-mediated multidrug resistance in human KBV cells assessed as potentiation of paclitaxel-induced cell cycle arrest by measuring accumulation at G2/M phase at 5 uM after 24 hrs by propidium iodide staining based flow cytometry (reference value: 16.35 +/- 2.02%); how it was run: as §1
[10] = Toxicity in Balb/c nude mouse xenografted with human KBV cells assessed as body weight at 10 mg/kg, po via gavage for 2 weeks cotreated with 30 mg/kg, ip paclitaxel (reference value: 19.84 to 20.62 g); type: organism-based; conditions: in vivo, 336 h
[11] = Toxicity in Balb/c nude mouse xenografted with human KBV cells assessed as body weight at 10 mg/kg, po via gavage for 2 weeks (reference value: 19.84 to 20.62 g); type: organism-based; conditions: in vivo, 336 h
[12] = target: T1, ATP-dependent translocase ABCB1; assay: Reversal of P-gp-mediated multidrug resistance in human KBV cells assessed as potentiation of paclitaxel-induced cytotoxicity by measuring decrease in paclitaxel IC50 at 10 uM after 72 hrs by MTT assay relative to paclitaxel alone; type: cell-based
[13] = target: T1, ATP-dependent translocase ABCB1; assay: Reversal of P-gp-mediated multidrug resistance in human KBV cells assessed as potentiation of paclitaxel-induced cytotoxicity by measuring decrease in paclitaxel IC50 at 5 uM after 72 hrs by MTT assay relative to paclitaxel alone; type: cell-based
[14] = Potentiation of paclitaxel-induced antitumor activity against human KBV cells xenografted in Balb/c nude mouse assessed as tumor growth inhibition at 10 mg/kg, po via gavage for 2 weeks cotreated with 30 mg/kg, ip paclitaxel (reference value: 17.9%); type: functional
[15] = target: T1, ATP-dependent translocase ABCB1; assay: Reversal of P-gp-mediated multidrug resistance in human KBV cells assessed as potentiation of paclitaxel-induced cell cycle arrest by measuring accumulation at G0/G1 phase at 5 uM after 24 hrs by propidium iodide staining based flow cytometry (reference value: 71.11 +/- 2%); how it was run: as §1
[16] = Cytotoxicity against human KBV cells xenografted in Balb/c nude mouse assessed as tumor growth inhibition at 10 mg/kg, po via gavage for 2 weeks relative to control; type: organism-based; conditions: in vivo, 336 h
[17] = target: T1, ATP-dependent translocase ABCB1; assay: Reversal of P-gp-mediated multidrug resistance in human KBV cells assessed as potentiation of paclitaxel-induced cytotoxicity by measuring cell survival at 5 uM after 72 hrs by MTT assay (reference value: 104 +/- 8%); type: cell-based
[18] = target: T1, ATP-dependent translocase ABCB1; assay: Reversal of P-gp-mediated multidrug resistance in human KBV cells assessed as potentiation of paclitaxel-induced cell cycle arrest by measuring accumulation at sub-G1 phase at 5 uM after 24 hrs by propidium iodide staining based flow cytometry (reference value: 2.29 +/- 0.39%); how it was run: as §1
[19] = target: T1, ATP-dependent translocase ABCB1; assay: Inhibition of P-gp-mediated Rh-123 efflux in human KBV cells assessed as Rh-123 accumulation preincubated for 2 hrs followed by Rh-123 addition measured after 30 mins by flow cytometry; type: cell-based; conditions: 0.5 h
How it was run: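 KBV cells treated with or without compound for 2 h at the indicated concentrations, then loaded with 10 μM Rhodamine123 for 30 min. Cells harvested, washed three times in PBS and analysed by flow cytometry.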

[20] = target: T1, ATP-dependent translocase ABCB1; assay: Reversal of P-gp-mediated multidrug resistance in human KBV cells assessed as potentiation of paclitaxel-induced cell cycle arrest by measuring accumulation at S phase at 5 uM after 24 hrs by propidium iodide staining based flow cytometry (reference value: 12.54 +/- 4.01%); how it was run: as §1
[21] = target: T1, ATP-dependent translocase ABCB1; assay: Stimulation of P-gp ATPase activity (unknown origin) assessed as increase in ATP consumption preincubated for 5 mins followed by Mg-ATP addition measured after 40 mins by ATP-Glo luminescence assay relative to control

T1 sequence (P08183 whole entry): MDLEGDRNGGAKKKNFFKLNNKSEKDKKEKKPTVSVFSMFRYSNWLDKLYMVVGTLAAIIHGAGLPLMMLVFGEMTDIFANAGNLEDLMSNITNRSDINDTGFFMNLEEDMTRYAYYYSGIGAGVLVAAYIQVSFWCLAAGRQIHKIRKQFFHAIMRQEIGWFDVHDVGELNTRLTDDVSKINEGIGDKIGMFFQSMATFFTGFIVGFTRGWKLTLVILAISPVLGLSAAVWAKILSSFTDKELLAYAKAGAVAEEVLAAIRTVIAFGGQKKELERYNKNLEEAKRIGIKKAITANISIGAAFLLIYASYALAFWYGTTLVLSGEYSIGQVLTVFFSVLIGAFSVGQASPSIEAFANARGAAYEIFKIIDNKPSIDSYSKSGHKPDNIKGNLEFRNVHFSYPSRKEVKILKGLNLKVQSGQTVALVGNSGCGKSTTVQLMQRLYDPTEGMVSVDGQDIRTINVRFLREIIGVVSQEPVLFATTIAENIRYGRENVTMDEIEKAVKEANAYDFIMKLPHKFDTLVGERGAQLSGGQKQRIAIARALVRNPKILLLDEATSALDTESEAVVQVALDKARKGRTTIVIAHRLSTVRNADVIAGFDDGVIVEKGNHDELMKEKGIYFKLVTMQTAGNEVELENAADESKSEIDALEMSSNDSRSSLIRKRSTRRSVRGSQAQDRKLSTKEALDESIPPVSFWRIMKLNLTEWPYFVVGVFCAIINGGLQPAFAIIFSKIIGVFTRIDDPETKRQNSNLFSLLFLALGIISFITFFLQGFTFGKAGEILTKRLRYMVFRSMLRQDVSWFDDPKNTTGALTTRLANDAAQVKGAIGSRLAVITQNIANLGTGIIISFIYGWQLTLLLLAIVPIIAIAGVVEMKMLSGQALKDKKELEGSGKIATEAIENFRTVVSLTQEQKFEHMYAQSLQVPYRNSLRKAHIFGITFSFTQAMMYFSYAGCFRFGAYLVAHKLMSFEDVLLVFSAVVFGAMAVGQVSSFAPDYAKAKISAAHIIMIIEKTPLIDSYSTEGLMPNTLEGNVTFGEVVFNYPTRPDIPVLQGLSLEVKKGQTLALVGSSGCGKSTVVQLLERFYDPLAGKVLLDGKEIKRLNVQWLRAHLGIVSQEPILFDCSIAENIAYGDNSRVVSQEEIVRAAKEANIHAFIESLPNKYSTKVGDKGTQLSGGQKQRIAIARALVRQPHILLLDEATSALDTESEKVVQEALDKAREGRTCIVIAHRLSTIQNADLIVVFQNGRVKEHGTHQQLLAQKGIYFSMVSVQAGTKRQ
P-gp (ABCB1) ATPase, sequence (P08183 whole entry): as above

Row | Compound | Activity [1] | Activity [2] | Survival [3] | Activity [4] | Activity [5] | viability at 72 h, 10 µM [8] | fold change (FC) [12] | fold change (FC) [13] | Survival [17] | other results
1 | COc1ccc(CCN(C)CCCC(C#N)(c2ccc(OC)c(OC)c2)C(C)C)cc1OC (stereo unspecified) | 2.25% | 9.99% | 43% | 68.09% | 21.92% |  |  |  |  | 
2 | CC(C)(C)OC(=O)NCCCCCC(=O)N[C@H]1CC[C@]2(C)[C@H]3C[C@@H](O)[C@@H]4[C@@H]([C@]5(C)CC[C@H](C(C)(C)O)O5)CC[C@@]4(C)[C@]3(C)CC[C@H]2C1(C)C | 2.35% | 9.22% | 34% | 73.29% | 17.49% | 128% | 47.85 | 27.97 | 46% | fold induction at 40 min, 500 µM [6]: 6.03; Activity [7]: inactive; Activity [9]: 39.43%; Activity [10]: 15.98 g; Activity [11]: 21.85 g; TGI [14]: 53.73%; Activity [15]: 44.52%; TGI [16]: 10.45%; Activity [18]: 43.12%; inhibition (INH) [19]: Dose-dependent effect; Activity [20]: 16.05%; Activity [21]: Dose-dependent effect
3 | CC(C)(O)[C@H]1CC[C@@](C)([C@H]2CC[C@]3(C)[C@@H]2[C@H](O)C[C@@H]2[C@@]4(C)CC[C@H](N)C(C)(C)[C@@H]4CC[C@]23C)O1 |  |  | 43% |  |  | 125% | 28.11 | 10 | 72% | 
